Only some compounds are listed: those with a hit (about 1.2% of all), similar ones and a draw of the others.
LANA-H2A inh = blocks KSHV LANA binding to histone H2A/H2B | Q9QR71 | cell-free LANA-H2A/H2B peptide, fluorescence polarization | inhibition, % (no concentration beside the values) | actives 0.6% (n = 320,000); in the data active = inhibition mostly above about 10%, no sharp cut-off; inactive = mostly below about 6.7%
ASAP1 GAP inh = blocks human ASAP1-stimulated Arf1 GTP hydrolysis. Q9ULH1. GDP FP detection. inhibition, % at 16.5 µM. actives 0.19% (n = 360,000). AID 624377; in the data active = inhibition above about 25%;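 note: 0% = vehicle with enzyme and substrate and 100% = no enzyme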
proCasp3 act = procaspase-3 (human) activation. activation, % at 8.5 µM. recombinant procaspase-3 D3A, Ac-DEVD-pNA absorbance 405 nm. P42574. actives 0.11% (n = 330,000);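 active = activation above the mean of all tested compounds plus 3 SD, cut at about 21% in these data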;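 note: 0% = DMSO alone and 100% = DMSO wells spiked with extra 5 µM PC-3 D3A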
Target sequence (P42574 whole entry D9A/D28A/D175A): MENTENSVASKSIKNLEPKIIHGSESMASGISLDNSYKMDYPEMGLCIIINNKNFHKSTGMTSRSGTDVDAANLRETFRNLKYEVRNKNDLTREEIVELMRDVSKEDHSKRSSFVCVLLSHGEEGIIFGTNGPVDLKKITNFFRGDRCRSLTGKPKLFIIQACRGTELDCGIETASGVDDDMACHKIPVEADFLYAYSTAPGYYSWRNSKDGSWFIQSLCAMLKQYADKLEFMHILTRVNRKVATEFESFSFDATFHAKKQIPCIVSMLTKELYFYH
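Technique: 405 nm absorbance of p-nitroaniline, reads at 0 and 120 min; Test system: Procaspase-3 D3A mutant; Incubation: 1 h enzyme-compound preincubation, then 2 h substrate reaction, 25 °C; Repeats: singlicate, each compound tested once; Benchmarks: low control DMSO wells, high control DMSO plus 5 µM PC-3 D3A.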
ARFGAP1 inhibitor = inhibitors of rat ARFGAP1 | Q62848 | Arfgap1-stimulated ARF1 GTP hydrolysis, GDP FP detection | inhibition, % at 16.5 µM | actives 0.26% (n = 360,000);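 active = inhibition above a per-plate limit, mean inhibition of low control wells plus 3 SD, cut at about 25% in these data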;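 note: 0% = DMSO wells with enzyme and 100% = wells lacking Arfgap1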
Target sequence (Q62848 1-136 limits assumed): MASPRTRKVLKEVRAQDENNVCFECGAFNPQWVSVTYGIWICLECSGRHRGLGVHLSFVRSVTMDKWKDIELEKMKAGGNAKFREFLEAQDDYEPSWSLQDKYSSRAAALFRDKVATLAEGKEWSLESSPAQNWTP
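System: truncated rat Arfgap1 GAP domain / Benchmarks: high control wells lacking Arfgap1, low control full reaction with DMSO / Times: compound-enzyme preincubation 20 min, reaction 120 min, detection 60 min, 25 °C / Repeats: one replicate per compound / Also added: human ARF1(Δ1-17)-GTP substrate / Measured by: Tracer-displacement fluorescence polarization with EDTA stop, 620/688 nm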
Yeast superoxide = caloric restriction mimetics inhibiting age-related superoxide in yeast; S. cerevisiae aged cells, superoxide DHE fluorescence; hits give low values; superoxide response (% of plate mean), % at 10 µM; actives 0.18% (n = 330,000); AID 2690;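 active = superoxide response under a set limit, about three screen SD below normal, cut at about 65% in these data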;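 note: yeast aged for seven days with compound at 30 °C before DHE staining; 100% = average MFI of all compound-treated wells on the plate with controls excluded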
proCasp7 act = counter-screen: procaspase-7 (human) activation | P55210 | recombinant procaspase-7, Ac-DEVD-pNA absorbance 405 nm; D23A/D198A/D206A triple mutant, cannot self-cleave; scale: DMSO 0, 5 µM enzyme 100 | activation, % at 8.5 µM | actives 0.093% (n = 330,000) | AID 463210;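 active = percent activation above the screen-wide mean plus 3 SD, cut at about 25% in these data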
Target sequence (P55210 whole entry D23A/D198A/D206A): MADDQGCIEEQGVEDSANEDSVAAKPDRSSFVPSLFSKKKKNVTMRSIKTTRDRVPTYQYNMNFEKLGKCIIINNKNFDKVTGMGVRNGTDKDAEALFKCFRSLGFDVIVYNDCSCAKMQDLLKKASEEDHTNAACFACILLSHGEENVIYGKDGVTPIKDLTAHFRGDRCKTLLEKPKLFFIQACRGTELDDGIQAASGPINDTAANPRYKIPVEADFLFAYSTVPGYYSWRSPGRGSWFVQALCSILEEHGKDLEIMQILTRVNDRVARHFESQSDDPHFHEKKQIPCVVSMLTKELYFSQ
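Test system: Procaspase-7 triple mutant (PC-7 D3A). Also added: Ac-DEVD-pNA substrate, 400 µM as added. Schedule: 1 h enzyme–compound preincubation and 2 h substrate reaction, both 25 °C. Signal: p-Nitroaniline absorbance at 405 nm, read at 0 and 120 min. Control set: low DMSO alone, high DMSO plus 5 µM PC-7.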
ASAP1 GAP conf = ASAP1 inhibition confirmed; shares compounds with ASAP1 GAP inh; ASAP1-stimulated Arf1 GTPase, GDP fluorescence polarization; inhibition, % at 16.5 µM; actives 37% (n = 620);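 active = mean inhibition over triplicates exceeds the hit threshold derived for the earlier primary screening run, cut at about 25% in these data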
The depositor's hits bear a star; nt = no result shown.

SMILES | LANA-H2A inh | ASAP1 GAP inh | proCasp3 act | ARFGAP1 inhibitor | Yeast superoxide | proCasp7 act | ASAP1 GAP conf
O=C1C(Nc2cccc(O)c2)=C(N2CCCCC2)C(=O)c2ccccc21 | -3 | 16 | -4 | 13 | 149 | -19 | nt
COc1ccc(-c2cc(C(=O)O)c3c(C)nn(-c4ccccn4)c3n2)cc1 | nt | 4 | 4 | 2 | 116 | 16 | nt
COC(=O)C[C@H]1CC[C@@H](NC(=O)Nc2c(C)noc2C)[C@@H](CO)O1 | nt | 2 | nt | -4 | nt | nt | nt
C=CCn1c(-c2ccccc2OC)n[nH]c1=S | -2 | -4 | -7 | -8 | 94 | -5 | nt
CC(C)n1c(NCc2cc(Cl)ccc2O)nc2ccccc21 | 1 | 26* | -1 | 6 | 103 | -3 | 14
COc1ccc(CN2C(=O)Cc3c2nc(N)c2c(N)nc(N4CCOCC4)c(C#N)c32)cc1 | 3 | 28* | -5 | -4 | 112 | -15 | 8
NC(=O)c1nn(CC(=O)Nc2cccc(S(=O)(=O)N3CCCC3)c2)c(=O)c2ccccc12 | -1 | 0 | -4 | 3 | 116 | -2 | nt
COCc1[nH]nc2c1C(c1ccc(F)cc1)NC2=O (stereo not drawn) | nt | 10 | nt | 14 | nt | nt | nt
CCCCc1nnc(SCC(=O)Nc2nccs2)n1CC | 0 | 8 | 1 | 13 | 95 | -4 | nt
COC(=O)c1ccc(C(=O)OCc2nc3cc4ccccc4cc3[nH]2)cc1 | -3 | 26* | -10 | 5 | 101 | -3 | 5
CCOC(=O)N1CCN(C(=O)COC(=O)c2oc3ccc(OC)cc3c2C)CC1 | 4 | 4 | 7 | -1 | 119 | 12 | nt
CN1CCN(c2ccc(S(=O)(=O)N3CCCCC3)cc2NC(=O)/C=C/c2ccc(OC(F)F)cc2)CC1 | 2 | 25* | 3 | 14 | 90 | 5 | 19
O=C(O)c1ccc(NC(=S)NC(=O)c2ccc(-c3ccc(Br)cc3)o2)cc1 | 1 | 8 | -6 | -9 | 89 | -43 | nt
CCN1C=C(Cc2cccs2)C2=C(C1)C(c1cccs1)C(C#N)=C(N)O2 (stereo not drawn) | -2 | 25* | 0 | -4 | 103 | 7 | 7
Cn1nc(SCc2ccccc2)c(=O)[nH]c1=O | nt | -16 | nt | -1 | nt | nt | nt
CCOc1cc(C2CC(=O)N3CN(C4CCCCC4)CSC3=C2C#N)ccc1O (stereo not drawn) | 1 | 26* | -10 | -15 | 113 | -14 | 3
CC(=O)Oc1ccc2c(c1)OC(c1ccccc1)CC21CC(C)(C)NC(=S)N1 (stereo not drawn) | 1 | -4 | -2 | -5 | 114 | 1 | nt
COC1=C(Br)C(=O)c2nc(C)ccc2C1=O | nt | 27* | nt | 5 | nt | nt | 4
CCOc1cc(/C=C2/NC(=S)NC2=O)ccc1OCc1ccc([N+](=O)[O-])cc1 | 0 | 29* | -2 | 2 | 85 | 10 | 13
COc1cnc(-c2ccccc2)nc1Oc1cccc(C)c1 | 1 | 25* | 4 | 15 | 92 | 11 | 6
CCN(CC)C(=O)[C@H]1C[C@@H]2[C@H](C[C@@H](c3ccccc3)[C@H]1C)N(c1ccc(F)cc1)C(=O)N2C/C=C(\C)CCC=C(C)C | nt | -8 | nt | 4 | nt | nt | nt
CC1=C/C(=C(/c2cc(C)c(O)c(Br)c2)c2ccccc2S(=O)(=O)O)C=C(Br)C1=O | 0 | 40* | 9 | 38* | 109 | -5 | 30*
Cc1c(C)c(C)c(S(=O)(=O)N2CCSCC2)c(C)c1C | 6 | 4 | -8 | -2 | 100 | 8 | nt
Cc1ccc(NC(=O)c2ccc(NCc3ccco3)c([N+](=O)[O-])c2)cc1Cl | 5 | 26* | 0 | 11 | 113 | 1 | 29*
C[C@H](CO)N1C[C@H](C)[C@H](CN(C)C(=O)Nc2ccc(F)cc2)Oc2c(NC(=O)c3ccc(-c4nccs4)cc3)cccc2C1=O | 5 | 31* | 6 | 6 | 97 | -2 | 10
SMILES | LANA-H2A inh | ASAP1 GAP inh | proCasp3 act | ARFGAP1 inhibitor | Yeast superoxide | proCasp7 act | ASAP1 GAP conf
O=C(C[n+]1cccc(C(=O)Nc2ccccc2)c1)c1ccc(Cl)cc1 | nt | 25* | nt | 3 | nt | nt | 4
C/C(=N/NC(=O)c1ccc(Br)o1)c1cccc(NC(=O)c2ccc(C)o2)c1 | -1 | 7 | -2 | 7 | 94 | -11 | nt
Cc1ccc2oc(=O)c3cnn(CC(=O)N(CCC(C)C)Cc4ccco4)c3c2c1 | -8 | -1 | 2 | -8 | 98 | 3 | nt
CCN(CC)c1ccc2nc3ccc(N)cc3[n+](-c3ccccc3)c2c1 | nt | -6 | nt | -9 | nt | nt | nt
N#Cc1cc2ccc(N3CCOCC3)cc2cc1C#N | -2 | 30* | 2 | 4 | 96 | 0 | 6
Nc1ccc2c(c1)C(=NO)c1cc([N+](=O)[O-])ccc1-2 | nt | 26* | nt | -5 | nt | nt | 18
CC[C@H](CO)Oc1cc(NCc2ccc(Cl)c(Cl)c2)c2ncn(C(C)C)c2c1 | -2 | 26* | 1 | 14 | 102 | 8 | 16
Cc1noc(C)c1NC(=O)N(C)C[C@H]1OCCCC[C@@H](C)Oc2ccc(NS(=O)(=O)c3ccccc3)cc2C(=O)N([C@H](C)CO)C[C@@H]1C | nt | 26* | nt | 6 | nt | nt | 0
Cc1ccccc1S(=O)(=O)Oc1ccc2ccc(O)cc2c1 | -3 | 27* | -8 | 6 | 104 | 0 | 17
Nc1ccc(O)c2c(=O)cc(-c3ccccc3Cl)oc12 | -11 | 28* | -11 | 0 | 96 | -11 | 13
COc1ccc(C2=C/C(=C\c3ccccc3OC(C)=O)C(=O)O2)cc1 | 2 | -10 | 12 | 1 | 109 | -14 | nt
COc1ccc(NC(=O)c2cc3c(-c4ccc(OC)c(OC)c4)nn(C)c3s2)cc1OC | -1 | 32* | 15 | 5 | 95 | 4 | 58*
COc1ccc(Cl)cc1NC(=O)CN(C)C(=O)c1cn2ccccc2n1 | -3 | 10 | 2 | 9 | 98 | -2 | nt
CCOC(=O)CN1C(=O)C(C)(C)Oc2ccc(C(=O)NC(C)(C)CC)cc21 | -6 | -5 | -3 | 9 | 98 | 4 | nt
O=C(CN1CCOCC1)Nc1cccc(S(=O)(=O)N2CCCCCC2)c1 | -371 | 27* | 3 | 5 | 96 | 8 | 4
Cc1ccc(OCC(O)CN2CCN(c3ccccc3)CC2)cc1 (stereo not drawn) | -3 | -2 | 3 | 3 | 99 | 10 | nt
COc1ccc(C2=Nc3ccccc3NC(=O)C2N(CCc2ccccc2)C(=O)c2cccs2)cc1 (stereo not drawn) | nt | 27* | nt | 7 | nt | nt | -1
Cc1noc(C)c1CSc1nnc2cc(C)c3ccccc3n12 | -2 | nt | -1 | nt | 101 | 3 | nt

Compound activity as filed in PubChem BioAssay.
